The IC50 is the point on the concentration scale where inhibition reaches its midpoint. What is called inhibition is the drop in the measured response relative to a control, in per cent. Higher therefore signals a response far below the control.

The target in experiment [1] is Monoamine transporters; serotonin & dopamine (Rattus norvegicus) (UniProt P31652+P23977). Description: Selectivity ratio for DAT binding compared to 5-HTT binding. The format is protein assay.
Experiment [2] deals with Sodium-dependent serotonin transporter (Rattus norvegicus, UniProt P31652). Description: Inhibition of [3H]citalopram binding to Serotonin transporter (5-HTT) in rat cortical tissue. The method in brief: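 Rat cortical P2 fraction homogenized in 16 volumes of ice-cold 25 mM sodium phosphate, pH 7.7. [3H]citalopram at 2 nM final; 1 µM clomipramine defines nonspecific binding. Usually seven drug concentrations, triplicates, organic solvent ≤0.3 vol %. Incubated 3 h at 0 °C, then filtered on PEI-soaked glass fibre and counted. IC50 and Hill coefficients from dose-response curves.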

Experiment [3] concerns the target T1, Sodium-dependent dopamine transporter (Rattus norvegicus, UniProt P23977). The experiment in a line: Inhibition of [3H]DA uptake at DAT in rat striatal synaptosomes.
The target of experiment [4] is T1, Sodium-dependent dopamine transporter. The experiment in a line: Inhibition of [3H]WIN-35428 binding to the cocaine binding site on the dopamine transporter (DAT) in synaptosomal membrane preparations from rat striatal tissue. The format is cell membranes, Striatum.
In experiment [5] the target is Sodium-dependent serotonin transporter (Rattus norvegicus) (UniProt P31652). Description: Inhibition of [3H]citalopram binding to Serotonin transporter (5-HTT) in rat cortical tissue […]. The settings on record: 10 uM. The essentials:
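Rat cortical P2 membranes in 25 mM sodium phosphate, pH 7.7; 1 µM clomipramine defines nonspecific binding. Incubated 3 h at 0 °C, then rapid filtration on PEI-presoaked filters and radioactivity counting.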

A value given as a limit tells only on which side of the number the result lay.

Sequence of Monoamine transporters; serotonin & dopamine (Rattus norvegicus) (P23977 whole entry, looked up): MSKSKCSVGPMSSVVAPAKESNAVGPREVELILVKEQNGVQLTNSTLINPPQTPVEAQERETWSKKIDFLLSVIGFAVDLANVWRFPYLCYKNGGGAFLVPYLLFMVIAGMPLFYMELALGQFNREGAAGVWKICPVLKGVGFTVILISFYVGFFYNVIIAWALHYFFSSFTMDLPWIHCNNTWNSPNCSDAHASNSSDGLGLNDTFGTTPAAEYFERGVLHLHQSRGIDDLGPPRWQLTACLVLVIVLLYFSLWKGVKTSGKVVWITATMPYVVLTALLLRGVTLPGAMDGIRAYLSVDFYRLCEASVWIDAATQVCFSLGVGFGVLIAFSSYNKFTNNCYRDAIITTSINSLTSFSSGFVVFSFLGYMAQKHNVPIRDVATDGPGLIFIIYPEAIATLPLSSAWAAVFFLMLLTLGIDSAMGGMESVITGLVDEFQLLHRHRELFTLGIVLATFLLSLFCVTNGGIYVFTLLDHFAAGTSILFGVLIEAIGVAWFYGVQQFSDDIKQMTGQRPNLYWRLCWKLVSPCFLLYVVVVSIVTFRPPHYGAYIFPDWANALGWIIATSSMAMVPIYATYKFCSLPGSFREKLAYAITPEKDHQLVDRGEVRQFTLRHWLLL
Sequence of Monoamine transporters; serotonin & dopamine (Rattus norvegicus) (P31652 whole entry, looked up): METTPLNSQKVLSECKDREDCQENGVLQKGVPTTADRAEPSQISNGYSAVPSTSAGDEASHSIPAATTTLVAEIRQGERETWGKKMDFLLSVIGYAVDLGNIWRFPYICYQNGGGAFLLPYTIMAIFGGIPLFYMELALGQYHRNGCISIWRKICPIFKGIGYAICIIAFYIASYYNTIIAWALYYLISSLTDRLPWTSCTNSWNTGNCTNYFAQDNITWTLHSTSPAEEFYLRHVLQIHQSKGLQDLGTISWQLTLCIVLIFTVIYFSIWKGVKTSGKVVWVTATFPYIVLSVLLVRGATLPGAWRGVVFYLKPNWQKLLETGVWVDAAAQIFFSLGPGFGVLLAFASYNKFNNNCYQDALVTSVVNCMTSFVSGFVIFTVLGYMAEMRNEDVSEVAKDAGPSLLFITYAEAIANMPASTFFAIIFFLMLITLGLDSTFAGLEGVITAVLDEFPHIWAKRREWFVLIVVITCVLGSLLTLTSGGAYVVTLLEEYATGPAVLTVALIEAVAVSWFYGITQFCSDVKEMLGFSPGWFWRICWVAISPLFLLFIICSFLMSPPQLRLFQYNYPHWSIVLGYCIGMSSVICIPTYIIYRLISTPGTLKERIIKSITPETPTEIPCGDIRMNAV
T1 sequence (P23977 whole entry): as the sequence (P23977 whole entry, looked up) above
Sequence of Sodium-dependent serotonin transporter (Rattus norvegicus) (P31652 whole entry): as the sequence (P31652 whole entry, looked up) above
Sequence of Sodium-dependent serotonin transporter (P31652 whole entry): as the sequence (P31652 whole entry, looked up) above

In the case of `CN1CC2CCC(C1)C2c1ccccc1` (stereo unspecified), the Selectivity ratio in experiment [1] turned out to be 5.1. For the same compound, the IC50 in experiment [2] came to 1.85 µM; in experiment [3] it was 1.04 µM; in experiment [4], 0.36 µM.

With `OC1(c2ccccc2)C2CCC1CN(Cc1ccccc1)C2` (stereo unspecified), the Selectivity ratio in experiment [1] stood at 0.17. Also, the IC50 in experiment [2] turned out to be 3.06 µM; in experiment [3], 27.1 µM; in experiment [4], 17.5 µM.

On to `c1ccc(C2C3CCC2CNC3)cc1` (stereo unspecified), for which the Selectivity ratio in experiment [1] was 16. In addition, the IC50 in experiment [2] came to 4 µM; in experiment [3] it was 0.893 µM; in experiment [4], 0.258 µM.

Regarding `c1ccc(CN2CC3CCC(C2)C3c2ccccc2)cc1` (stereo in doubt; 14), the Selectivity ratio in experiment [1] was found to be 4.9.

Consider `c1ccc(CN2CC3CCC(C2)C3OC(c2ccccc2)c2ccccc2)cc1` (stereo in doubt; 17a) [listing 1 of 2 here], for which the Selectivity ratio in experiment [1] is 27. For the same compound, in experiment [5], the inhibition amounted to 61%.

Take `Clc1ccc(C2C3CCC2CN(Cc2ccccc2)C3)cc1` (stereo unspecified): in experiment [1], the Selectivity ratio turned out to be 4.2. Moreover, the values for the IC50 in experiment [2], in experiment [3] and in experiment [4] were 0.402 µM, 0.601 µM and 0.0955 µM, respectively.

Regarding `CN1CC2CCC(C1)C2(O)c1ccccc1` (stereo unspecified), in experiment [1], the Selectivity ratio was greater than 1. Further, the IC50 is greater than 10 µM in experiment [2], 9.77 µM in experiment [3] and 10.1 µM in experiment [4]. Also, in experiment [5], the inhibition came out at 27.8%.

For the compound `c1ccc(CN2CC3CCC(C2)C3c2ccccc2)cc1` (stereo in doubt; 8a) [3-BENZYL-8-PHENYL-3-AZA-BICYCLO[3.2.1]OCTANE (STEREOISOMERIC MIX)], the IC50 in experiment [2] was 3.46 µM; in experiment [3], 0.309 µM; in experiment [4] it was 0.234 µM.

For `c1ccc(CN2CC3CCC(C2)C3OC(c2ccccc2)c2ccccc2)cc1` (stereo in doubt; 17a) [listing 2 of 2 here], the IC50 came out at 10 µM in experiment [2], 0.735 µM in experiment [3] and 0.363 µM in experiment [4].

On to `c1ccc(CN2CC3CCC(C2)C3c2ccccc2)cc1` (stereo in doubt; 14) [3-BENZYL-8-PHENYL-3-AZA-BICYCLO[3.2.1]OCTANE (STEREOISOMERIC MIX)], for which the IC50 in experiment [2] was 3.88 µM; in experiment [3] it was 4.45 µM; in experiment [4], 0.785 µM.

Take `c1ccc(CN2CC3CCC(C2)C3c2ccccc2)cc1` (stereo in doubt; 8a): the Selectivity ratio in experiment [1] came to 14.8.

For `CN1CC2CCC(C1)C2c1ccc(Cl)cc1` (stereo unspecified), the Selectivity ratio in experiment [1] came to 0.81. The IC50 in experiment [2] turned out to be 0.22 µM; in experiment [3], 0.926 µM.

Turning to `c1ccc(CN2CC3CCC(C2)C3OC(c2ccccc2)c2ccccc2)cc1` (stereo in doubt; 17b) [listing 1 of 2 here], the Selectivity ratio in experiment [1] was greater than 18. The compound also had an inhibition in experiment [5] of 29.8%.

As to `c1ccc(CN2CC3CCC(C2)C3OC(c2ccccc2)c2ccccc2)cc1` (stereo in doubt; 17b) [listing 2 of 2 here], the IC50 in experiment [2] is greater than 10 µM; in experiment [3], 1.98 µM; in experiment [4] it was 0.536 µM.

With `c1ccc(CN2CC3CCC(C3)C2)cc1`, the Selectivity ratio in experiment [1] is greater than 0.41. Besides, the half-inhibitory concentration (IC50) is greater than 10 µM in experiment [2], 35.7 µM in experiment [3] and 24.3 µM in experiment [4]. The compound also had an inhibition in experiment [5] of 24.4%.

For the compound `Clc1ccc(C2C3CCC2CNC3)cc1` (stereo unspecified), the Selectivity ratio in experiment [1] turned out to be 4.4. Besides, the IC50 in experiment [2] is 0.363 µM; in experiment [3] it was 0.478 µM; in experiment [4], 0.0815 µM.

For `OC1C2CCC1CN(Cc1ccccc1)C2` (stereo unspecified), the Selectivity ratio in experiment [1] was greater than 0.45. The IC50 in experiment [2] is greater than 10 µM; in experiment [3], 45 µM; in experiment [4], 22.1 µM. Moreover, the inhibition in experiment [5] came to 23.8%.

As to `BrC1C2CCC1CN(Cc1ccccc1)C2` (stereo unspecified), the Selectivity ratio in experiment [1] is greater than 2.2. Further, the IC50 was greater than 10 µM in experiment [2] and 8.64 µM in experiment [3]. This compound displayed an inhibition in experiment [5] of 30.4%.

In experiment [5], `OC1(c2ccccc2)C2CCC1CNC2` (stereo unspecified) showed an inhibition of 46.2%. The compound further had an IC50 in experiment [3] of 8.48 µM.

With `OC1(c2ccc(Cl)cc2)C2CCC1CN(Cc1ccccc1)C2` (stereo unspecified), the Selectivity ratio in experiment [1] came to 0.66. The IC50 in experiment [2] turned out to be 0.997 µM; in experiment [3], 2.63 µM; in experiment [4] it was 1.51 µM.

(Values after ChEMBL document CHEMBL1136760 (J Med Chem, 2003).)
